From ChEMBL document CHEMBL1255541, “Novel indoline-1- or 3,4-dihydroquinoline-1(2H)-substituted carbothiohydrazides as TPO receptor agonists” (Bioorg Med Chem Lett, 2010)

Columns and labels:
Thrombopoietin receptor = molecular target: T1, Thrombopoietin receptor (Homo sapiens, UniProt P40238); test: Agonist activity at human TPOR expressed
T1 sequence (P40238 whole entry): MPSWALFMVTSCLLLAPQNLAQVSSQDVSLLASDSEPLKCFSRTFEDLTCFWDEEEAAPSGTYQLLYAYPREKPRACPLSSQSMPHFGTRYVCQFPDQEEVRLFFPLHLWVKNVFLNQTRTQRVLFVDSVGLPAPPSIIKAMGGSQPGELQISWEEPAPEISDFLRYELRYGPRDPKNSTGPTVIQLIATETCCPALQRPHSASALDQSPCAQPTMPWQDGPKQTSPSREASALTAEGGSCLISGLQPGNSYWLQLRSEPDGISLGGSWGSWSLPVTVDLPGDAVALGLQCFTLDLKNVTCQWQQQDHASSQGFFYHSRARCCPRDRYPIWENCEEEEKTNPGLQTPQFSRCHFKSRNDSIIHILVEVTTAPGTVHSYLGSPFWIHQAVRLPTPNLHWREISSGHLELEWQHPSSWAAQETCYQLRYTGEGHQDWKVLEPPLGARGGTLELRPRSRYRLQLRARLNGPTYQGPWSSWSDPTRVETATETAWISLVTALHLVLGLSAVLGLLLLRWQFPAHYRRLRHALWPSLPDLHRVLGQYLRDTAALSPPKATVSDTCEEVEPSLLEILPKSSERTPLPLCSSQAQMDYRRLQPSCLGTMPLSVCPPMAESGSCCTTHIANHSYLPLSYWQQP

[1] = AUC (0 to t) in rat at 5 mg/kg, po; format: ADME, organism-based; parameters: dose 5 mg/kg, route oral; conditions: plasma
Procedure, shortened: (§1)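 Test substances given as ethanolamine salts, orally at 5 mg/kg to rats. Plasma concentration–time profiles were used to derive apparent total plasma clearance (CLz/F), half-life, AUC0–t and peak plasma concentration (Cmax). Values are reported as mean ± spread.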

[2] = Apparent total plasma clearance in rat at 5 mg/kg, po; format: ADME, organism-based; parameters: dose 5 mg/kg, route oral; conditions: read-out: CLt/F (converted)
Procedure, shortened: as §1

[3] = Cmax in rat at 5 mg/kg, po; format: ADME, organism-based; parameters: dose 5 mg/kg, route oral; conditions: in vivo
Procedure, shortened: as §1

[4] = Half life in rat at 5 mg/kg, po; format: ADME, organism-based; parameters: dose 5 mg/kg, route oral; conditions: in vivo
Procedure, shortened: as §1

[5] = molecular target: T2, Thrombopoietin receptor (Homo sapiens) (UniProt P40238); test: Agonist activity at human TPOR expressed in mouse BaF3 cells at 150 nM
T2 sequence (whole entry): T1 sequence (P40238 whole entry)

[6] = molecular target: T2, Thrombopoietin receptor (Homo sapiens); test: Agonist activity at human TPOR expressed in mouse BaF3 cells at 300 nM

SMILES	EC50 (Thrombopoietin receptor)	% activity vs 10 ng/ml TPO [5]	% activity vs 10 ng/ml TPO [6]	also measured
CC1=NN(c2ccc3c(c2)CCC3)C(=O)/C1=C(/C)NNC(=S)N1CCCc2cc(C(=O)O)ccc21	35 nM	–	–	–
CC1=NN(c2ccc(C)c(C)c2)C(=O)/C1=C(/C)NNC(=S)N1CCCc2cc(C(=O)O)ccc21	64 nM	–	–	–
CC1=NN(c2ccc(C)c(C)c2)C(=O)/C1=C(/C)NNC(=O)N1CCc2cc(C(=O)O)ccc21	42 nM	–	–	AUC(0-t) [1]: 923 ng·h/mL; CL/F [2]: 113 mL/min/kg; Cmax [3]: 859 ng/mL; half-life [4]: 1.86 h
C/C(NNC(=S)N1CCCc2cc(C(=O)O)ccc21)=C1/C(=O)N(c2ccc(C)c(C)c2)c2ccccc21	–	30.9%	33.4%	–
CC1=NN(c2ccc3c(c2)CCC3)C(=O)/C1=C(/C)NNC(=S)N1CCc2cc(C(=O)O)ccc21	3 nM	–	–	–
C/C(NNC(=S)N1CCc2cc(C(=O)O)ccc21)=C1/C(=O)N(c2ccc(C)cc2)c2ccc(F)cc21	–	78.1%	122%	–
C/C(NNC(=S)N1CCCc2cc(C(=O)O)ccc21)=C1/C(=O)N(c2ccc(C)cc2)c2ccccc21	–	47.3%	101%	–
C/C(NNC(=S)N1CCc2cc(C(=O)O)ccc21)=C1/C(=O)N(c2ccc3c(c2)CCC3)c2ccccc21	–	14.3%	75.8%	–
CNC(=O)c1ccc2c(c1)CCN2C(=S)NN/C(C)=C1\C(=O)N(c2ccc(C)c(C)c2)N=C1C	22 nM	–	–	–
CCNC(=O)c1ccc2c(c1)CCN2C(=S)NN/C(C)=C1\C(=O)N(c2ccc(C)c(C)c2)N=C1C	26 nM	–	–	–
C/C(NNC(=S)N1CCc2cc(C(=O)O)ccc21)=C1/C(=O)N(c2ccc3c(c2)CCC3)c2ccc(F)cc21	–	3.2%	10.6%	–
CC1=NN(c2ccc(C)c(C)c2)C(=O)/C1=C(/C)NNC(=S)N1CCc2cc(C(=O)O)ccc21	6 nM	–	–	–
CC1=NN(c2ccc(C)c(C)c2)C(=O)/C1=C(/C)NNC(=S)N1CCc2cc(C(=O)N3CCOCC3)ccc21	31 nM	–	–	–
C/C(NNC(=S)N1CCc2cc(C(=O)O)ccc21)=C1/C(=O)N(c2ccc(C)cc2)c2ccccc21	–	47.8%	107%	–
CC1=NN(c2ccc3c(c2)CCC3)C(=O)/C1=C(/C)NNC(=O)N1CCc2cc(C(=O)O)ccc21	46 nM	–	–	AUC(0-t) [1]: 4460 ng·h/mL; CL/F [2]: 20.5 mL/min/kg; Cmax [3]: 3550 ng/mL; half-life [4]: 1.48 h
C/C(NNC(=S)N1CCc2cc(C(=O)O)ccc21)=C1/C(=O)N(c2ccc(C)c(C)c2)c2ccccc21	–	72.4%	138%	–
